Test results: ChEMBL document CHEMBL1833957, “P1-substituted symmetry-based human immunodeficiency virus protease inhibitors with potent antiviral activity against drug-resistant viruses” (J Med Chem, 2011)
pEC50: −log10 of the molar value. Values after ≈ are worked out from the molar mass of the structure shown.

Tested on: Human immunodeficiency virus 1
Assay: Antiviral activity against HIV1 B26 harboring protease L33F, K45I, M46I, I50V, A71V and V82F mutant infected in human MT4 cells assessed as inhibition of virus-induced cell death after 5 days by MTT assay relative to wild type HIV1 pNL4-3
Format: functional
Settings: not given
For `COC(=O)N[C@H](C(=O)N[C@@H](Cc1ccccc1)C[C@H](O)[C@H](Cc1ccc(-c2cncc(F)c2)cc1)NC(=O)[C@@H](NC(=O)OC)C(C)(C)C)C(C)(C)C`, the “fold change (FC)” value was 3. In the case of `COC(=O)N[C@H](C(=O)N[C@@H](Cc1ccccc1)C[C@H](O)[C@H](Cc1ccc(-c2cccc(N)c2)cc1)NC(=O)[C@@H](NC(=O)OC)C(C)(C)C)C(C)(C)C`, the “fold change (FC)” value was 3. In the case of `COC(=O)N[C@H](C(=O)N[C@@H](Cc1ccccc1)C[C@H](O)[C@H](Cc1ccc(-c2ccc(OC)cc2)cc1)NC(=O)[C@@H](NC(=O)OC)C(C)(C)C)C(C)(C)C`, the “fold change (FC)” value was 30.

Tested on: not listed separately
Assay: Oral bioavailability in rat at 5 mg/kg
Format: ADME, organism-based
Settings: in vivo
`COC(=O)N[C@H](C(=O)N[C@@H](Cc1ccccc1)C[C@H](O)[C@H](Cc1ccc(-c2cncc(F)c2)cc1)NC(=O)[C@@H](NC(=O)OC)C(C)(C)C)C(C)(C)C` gave a bioavailability of 13%. `COC(=O)N[C@H](C(=O)N[C@@H](Cc1ccccc1)C[C@H](O)[C@H](Cc1ccc(-c2cccc(N)c2)cc1)NC(=O)[C@@H](NC(=O)OC)C(C)(C)C)C(C)(C)C` showed a bioavailability of 1%. For `COC(=O)N[C@H](C(=O)N[C@@H](Cc1ccccc1)C[C@H](O)[C@H](Cc1ccc(-c2ccc(OC)cc2)cc1)NC(=O)[C@@H](NC(=O)OC)C(C)(C)C)C(C)(C)C`, the bioavailability was 0%.

Tested on: Human immunodeficiency virus 1
Assay: (§1) Antiviral activity against HIV1 isolate 1 harboring protease L10I, E35D, N37D, M46I, I54V, G57R, L63P, A71V, T74P, I84V, L90M, I93L mutant infected in human MT4 cells assessed as inhibition of virus-induced cell death after 5 days by MTT assay relative to wild type HIV1 pNL4-3
Format: functional
Settings: not given
With `COC(=O)N[C@H](C(=O)N[C@@H](Cc1ccccc1)C[C@H](O)[C@H](Cc1ccc(-c2cncc(F)c2)cc1)NC(=O)[C@@H](NC(=O)OC)C(C)(C)C)C(C)(C)C` the “fold change (FC)” value was 38. In the case of `COC(=O)N[C@H](C(=O)N[C@@H](Cc1ccccc1)C[C@H](O)[C@H](Cc1ccc(-c2cccc(N)c2)cc1)NC(=O)[C@@H](NC(=O)OC)C(C)(C)C)C(C)(C)C`, the “fold change (FC)” value was 9. In the case of `COC(=O)N[C@H](C(=O)N[C@@H](Cc1ccccc1)C[C@H](O)[C@H](Cc1ccc(-c2ccc(OC)cc2)cc1)NC(=O)[C@@H](NC(=O)OC)C(C)(C)C)C(C)(C)C`, the “fold change (FC)” value was 34.

Tested on: not listed separately
Assay: AUC in rat at 5 mg/kg, po
Format: ADME, organism-based
Design: dose 5 mg/kg, route oral
Settings: plasma
Summary of the method: (§2)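 Rats given a single 5 mg/kg oral dose with no ritonavir. Plasma Cmax is reported in μg/mL and AUC in μg h/mL.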
Compound `COC(=O)N[C@H](C(=O)N[C@@H](Cc1ccccc1)C[C@H](O)[C@H](Cc1ccc(-c2cncc(F)c2)cc1)NC(=O)[C@@H](NC(=O)OC)C(C)(C)C)C(C)(C)C` has an AUC of 160 ng·h/mL. With `COC(=O)N[C@H](C(=O)N[C@@H](Cc1ccccc1)C[C@H](O)[C@H](Cc1ccc(-c2cccc(N)c2)cc1)NC(=O)[C@@H](NC(=O)OC)C(C)(C)C)C(C)(C)C` the AUC was 20 ng·h/mL.

Tested on: not listed separately
Assay: Oral bioavailability in rat at 5 mg/kg co-administered with 5 mg/kg of CYP3A4 inhibitor ritonavir relative to iv dose without ritonavir co-administration
Format: ADME, organism-based
Settings: in vivo
Summary of the method: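 Rats given 5 mg/kg orally with 5 mg/kg ritonavir. Bioavailability (%) is calculated against an IV dose given without ritonavir.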
`COC(=O)N[C@H](C(=O)N[C@@H](Cc1ccccc1)C[C@H](O)[C@H](Cc1ccc(-c2cccc(N)c2)cc1)NC(=O)[C@@H](NC(=O)OC)C(C)(C)C)C(C)(C)C` showed a bioavailability of 5%. `COC(=O)N[C@H](C(=O)N[C@@H](Cc1ccccc1)C[C@H](O)[C@H](Cc1ccc(-c2ccc(OC)cc2)cc1)NC(=O)[C@@H](NC(=O)OC)C(C)(C)C)C(C)(C)C` showed a bioavailability of 14%.

Tested on: not listed separately
Assay: Cmax in rat at 5 mg/kg, po
Format: ADME, organism-based
Design: dose 5 mg/kg, route oral
Settings: in vivo
Summary of the method: as §2
Work on `COC(=O)N[C@H](C(=O)N[C@@H](Cc1ccccc1)C[C@H](O)[C@H](Cc1ccc(-c2cncc(F)c2)cc1)NC(=O)[C@@H](NC(=O)OC)C(C)(C)C)C(C)(C)C` yielded a Cmax of 110 ng/mL. Compound `COC(=O)N[C@H](C(=O)N[C@@H](Cc1ccccc1)C[C@H](O)[C@H](Cc1ccc(-c2cccc(N)c2)cc1)NC(=O)[C@@H](NC(=O)OC)C(C)(C)C)C(C)(C)C` has a Cmax of 100 ng/mL.

Tested on: not listed separately
Assay: AUC in rat at 5 mg/kg, po co-administered with 5 mg/kg of CYP3A4 inhibitor ritonavir
Format: ADME, organism-based
Settings: plasma
Summary of the method: (§3)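 Rats given 5 mg/kg orally together with 5 mg/kg ritonavir. Plasma Cmax is reported in μg/mL and AUC in μg h/mL.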
Compound `COC(=O)N[C@H](C(=O)N[C@@H](Cc1ccccc1)C[C@H](O)[C@H](Cc1ccc(-c2cccc(N)c2)cc1)NC(=O)[C@@H](NC(=O)OC)C(C)(C)C)C(C)(C)C` has an AUC of 70 ng·h/mL. For `COC(=O)N[C@H](C(=O)N[C@@H](Cc1ccccc1)C[C@H](O)[C@H](Cc1ccc(-c2ccc(OC)cc2)cc1)NC(=O)[C@@H](NC(=O)OC)C(C)(C)C)C(C)(C)C`, the AUC was 270 ng·h/mL.

Tested on: Human immunodeficiency virus 1
Assay: as §1, with “HIV1” for “HIV1 isolate 1”, “I13V, G16A, Q18H, L33F,” for “E35D,”, “G57R, Q61H,I62V,” for “G57R,”, “A71L, I72T, L76V, V77I, V82A, N88G,” for “A71V, T74P, I84V,”
Format: functional
Settings: not given
In the case of `COC(=O)N[C@H](C(=O)N[C@@H](Cc1ccccc1)C[C@H](O)[C@H](Cc1ccc(-c2cncc(F)c2)cc1)NC(=O)[C@@H](NC(=O)OC)C(C)(C)C)C(C)(C)C`, the “fold change (FC)” value was 2. For `COC(=O)N[C@H](C(=O)N[C@@H](Cc1ccccc1)C[C@H](O)[C@H](Cc1ccc(-c2cccc(N)c2)cc1)NC(=O)[C@@H](NC(=O)OC)C(C)(C)C)C(C)(C)C`, the “fold change (FC)” value was 1. In the case of `COC(=O)N[C@H](C(=O)N[C@@H](Cc1ccccc1)C[C@H](O)[C@H](Cc1ccc(-c2ccc(OC)cc2)cc1)NC(=O)[C@@H](NC(=O)OC)C(C)(C)C)C(C)(C)C`, the “fold change (FC)” value was 18.

Tested on: not listed separately
Assay: Aqueous solubility of the compound
Format: physicochemical
Settings: buffer
Work on `COC(=O)N[C@H](C(=O)N[C@@H](Cc1ccccc1)C[C@H](O)[C@H](Cc1ccc(-c2cncc(F)c2)cc1)NC(=O)[C@@H](NC(=O)OC)C(C)(C)C)C(C)(C)C` yielded a solubility of 10.4 µM (≈ 7.51 µg/mL).

Tested on: not listed separately
Assay: Cmax in rat at 5 mg/kg, po co-administered with 5 mg/kg of CYP3A4 inhibitor ritonavir
Format: ADME, organism-based
Design: dose 5 mg/kg, route oral
Settings: in vivo
Summary of the method: as §3
Work on `COC(=O)N[C@H](C(=O)N[C@@H](Cc1ccccc1)C[C@H](O)[C@H](Cc1ccc(-c2cccc(N)c2)cc1)NC(=O)[C@@H](NC(=O)OC)C(C)(C)C)C(C)(C)C` yielded a Cmax of 100 ng/mL. `COC(=O)N[C@H](C(=O)N[C@@H](Cc1ccccc1)C[C@H](O)[C@H](Cc1ccc(-c2ccc(OC)cc2)cc1)NC(=O)[C@@H](NC(=O)OC)C(C)(C)C)C(C)(C)C` showed a Cmax of 50 ng/mL.

Tested on: Human immunodeficiency virus 1
Assay: Antiviral activity against wild type HIV1 pNL4-3 infected in human MT4 cells assessed as inhibition of virus-induced cell death after 5 days by MTT assay in presence of 50% human serum
Format: functional, organism-based
Settings: Human immunodeficiency virus 1, pNL4-3, MT4, 120 h
In the case of `COC(=O)N[C@H](C(=O)N[C@@H](Cc1ccccc1)C[C@H](O)[C@H](Cc1ccc(-c2cncc(F)c2)cc1)NC(=O)[C@@H](NC(=O)OC)C(C)(C)C)C(C)(C)C`, the pEC50 was 7.62. `COC(=O)N[C@H](C(=O)N[C@@H](Cc1ccccc1)C[C@H](O)[C@H](Cc1ccc(-c2cccc(N)c2)cc1)NC(=O)[C@@H](NC(=O)OC)C(C)(C)C)C(C)(C)C` showed a pEC50 of 7.70. Work on `COC(=O)N[C@H](C(=O)N[C@@H](Cc1ccccc1)C[C@H](O)[C@H](Cc1ccc(-c2ccc(OC)cc2)cc1)NC(=O)[C@@H](NC(=O)OC)C(C)(C)C)C(C)(C)C` yielded a pEC50 of 8.52.

Tested on: Human immunodeficiency virus 1
Assay: Antiviral activity against wild type HIV1 pNL4-3 infected in human MT4 cells assessed as inhibition of virus-induced cell death after 5 days by MTT assay
Format: functional, organism-based
Settings: Human immunodeficiency virus 1, pNL4-3, MT4, 120 h
Summary of the method: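 EC50 measured against wild-type virus in MT-4 cells, with no human serum added.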
With `COC(=O)N[C@H](C(=O)N[C@@H](Cc1ccccc1)C[C@H](O)[C@H](Cc1ccc(-c2cncc(F)c2)cc1)NC(=O)[C@@H](NC(=O)OC)C(C)(C)C)C(C)(C)C` the pEC50 was 8.40. `COC(=O)N[C@H](C(=O)N[C@@H](Cc1ccccc1)C[C@H](O)[C@H](Cc1ccc(-c2cccc(N)c2)cc1)NC(=O)[C@@H](NC(=O)OC)C(C)(C)C)C(C)(C)C` showed a pEC50 of 8.30. Compound `COC(=O)N[C@H](C(=O)N[C@@H](Cc1ccccc1)C[C@H](O)[C@H](Cc1ccc(-c2ccc(OC)cc2)cc1)NC(=O)[C@@H](NC(=O)OC)C(C)(C)C)C(C)(C)C` has a pEC50 of 9.00.

Tested on: not listed separately
Assay: Metabolic stability in human liver microsomes assessed as disappearance of the compound after 20 mins
Format: ADME, Microsome
Settings: read-out: Drug metabolism
`COC(=O)N[C@H](C(=O)N[C@@H](Cc1ccccc1)C[C@H](O)[C@H](Cc1ccc(-c2cncc(F)c2)cc1)NC(=O)[C@@H](NC(=O)OC)C(C)(C)C)C(C)(C)C` gave a metabolised at 20 min of 40%.

Tested on: not listed separately
Assay: Permeability of the compound
Format: ADME
Settings: not told; read-out: permeability
With `COC(=O)N[C@H](C(=O)N[C@@H](Cc1ccccc1)C[C@H](O)[C@H](Cc1ccc(-c2cncc(F)c2)cc1)NC(=O)[C@@H](NC(=O)OC)C(C)(C)C)C(C)(C)C` the Papp was 7.3 ×10⁻⁶ cm/s.

Tested on: Human immunodeficiency virus 1
Assay: Antiviral activity against HIV1 A17 harboring protease L10F, V32I, M46I, I47V, Q58E and I84V mutant infected in human MT4 cells assessed as inhibition of virus-induced cell death after 5 days by MTT assay relative to wild type HIV1 pNL4-3
Format: functional
Settings: not given
With `COC(=O)N[C@H](C(=O)N[C@@H](Cc1ccccc1)C[C@H](O)[C@H](Cc1ccc(-c2cncc(F)c2)cc1)NC(=O)[C@@H](NC(=O)OC)C(C)(C)C)C(C)(C)C` the “fold change (FC)” value was 3. With `COC(=O)N[C@H](C(=O)N[C@@H](Cc1ccccc1)C[C@H](O)[C@H](Cc1ccc(-c2cccc(N)c2)cc1)NC(=O)[C@@H](NC(=O)OC)C(C)(C)C)C(C)(C)C` the “fold change (FC)” value was 3. With `COC(=O)N[C@H](C(=O)N[C@@H](Cc1ccccc1)C[C@H](O)[C@H](Cc1ccc(-c2ccc(OC)cc2)cc1)NC(=O)[C@@H](NC(=O)OC)C(C)(C)C)C(C)(C)C` the “fold change (FC)” value was 48.
